# Source: ChEMBL document CHEMBL1772947, “Discovery and optimization of a novel, selective and brain penetrant M1 positive allosteric modulator (PAM): the development of ML169, an MLPCN probe” (Bioorg Med Chem Lett, 2011)
# Calls of active or inactive are those of the source. The rule behind the calls is not given here.
# Assays:
# [1] = biological target: T1, Muscarinic acetylcholine receptor M1 (Rattus norvegicus) (UniProt P08482); test: Allosteric modulation at rat M1 receptor expressed in CHO cells by calcium mobilization assay relative to acetylcholine; format: functional, cell-based; parameters: concentration or dose not given beside the values
# T1 sequence (whole entry): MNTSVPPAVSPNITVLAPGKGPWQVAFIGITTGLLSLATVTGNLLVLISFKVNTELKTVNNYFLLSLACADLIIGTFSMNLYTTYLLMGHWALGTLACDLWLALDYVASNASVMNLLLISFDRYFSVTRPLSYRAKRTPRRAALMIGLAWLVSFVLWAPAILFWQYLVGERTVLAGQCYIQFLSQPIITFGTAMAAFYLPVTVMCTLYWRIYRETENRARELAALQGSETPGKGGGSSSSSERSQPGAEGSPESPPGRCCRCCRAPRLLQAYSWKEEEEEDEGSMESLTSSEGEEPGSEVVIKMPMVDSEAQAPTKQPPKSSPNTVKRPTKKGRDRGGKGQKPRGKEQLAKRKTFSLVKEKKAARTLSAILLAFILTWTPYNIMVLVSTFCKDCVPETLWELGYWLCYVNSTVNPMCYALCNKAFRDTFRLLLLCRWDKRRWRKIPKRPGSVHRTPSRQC
# [2] = biological target: T2, Muscarinic acetylcholine receptor M1 (Rattus norvegicus, UniProt P08482); test: Allosteric modulation at rat M1 receptor expressed in CHO cells by calcium mobilization assay; format: functional, cell-based
# T2 sequence (P08482 whole entry): T1 sequence (whole entry)
# [3] = biological target: T1, Muscarinic acetylcholine receptor M1 (Rattus norvegicus); test: Agonist activity at rat M1 receptor expressed in CHO cells assessed as leftward shift in Ach response at 30 uM by calcium mobilization assay; format: functional, cell-based
# [4] = biological target: T3, Muscarinic acetylcholine receptor M2 (Homo sapiens, UniProt P08172); test: Agonist activity at M2 receptor; format: functional
# T3 sequence (P08172 whole entry): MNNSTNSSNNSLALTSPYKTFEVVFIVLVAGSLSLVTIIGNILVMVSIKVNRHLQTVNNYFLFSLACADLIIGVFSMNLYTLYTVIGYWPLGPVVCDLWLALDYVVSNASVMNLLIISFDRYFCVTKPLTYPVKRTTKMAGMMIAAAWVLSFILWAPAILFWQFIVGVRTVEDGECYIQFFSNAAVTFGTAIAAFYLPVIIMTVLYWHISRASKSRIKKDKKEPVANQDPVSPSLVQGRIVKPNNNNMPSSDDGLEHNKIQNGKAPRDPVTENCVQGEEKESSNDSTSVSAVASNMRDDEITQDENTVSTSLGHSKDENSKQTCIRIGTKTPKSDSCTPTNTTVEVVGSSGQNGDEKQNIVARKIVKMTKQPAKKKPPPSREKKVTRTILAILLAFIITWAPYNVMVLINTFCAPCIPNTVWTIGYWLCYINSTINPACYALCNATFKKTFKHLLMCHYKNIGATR
# [5] = biological target: T4, Muscarinic acetylcholine receptor M5 (Homo sapiens, UniProt P08912); test: Agonist activity at M5 receptor; format: functional
# T4 sequence (P08912 whole entry): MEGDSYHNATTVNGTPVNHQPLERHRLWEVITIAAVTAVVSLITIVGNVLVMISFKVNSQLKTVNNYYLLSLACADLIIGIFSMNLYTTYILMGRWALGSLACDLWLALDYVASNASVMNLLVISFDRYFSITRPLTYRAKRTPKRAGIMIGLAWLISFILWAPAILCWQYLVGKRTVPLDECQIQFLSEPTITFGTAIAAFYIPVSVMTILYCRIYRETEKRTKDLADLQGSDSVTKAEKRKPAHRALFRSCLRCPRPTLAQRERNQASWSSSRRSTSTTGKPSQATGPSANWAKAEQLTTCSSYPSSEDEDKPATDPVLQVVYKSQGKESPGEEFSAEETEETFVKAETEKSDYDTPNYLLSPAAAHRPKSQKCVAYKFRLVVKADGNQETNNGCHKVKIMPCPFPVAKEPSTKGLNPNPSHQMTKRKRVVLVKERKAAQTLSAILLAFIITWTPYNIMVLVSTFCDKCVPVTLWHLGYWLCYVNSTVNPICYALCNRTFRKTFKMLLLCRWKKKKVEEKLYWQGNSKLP
# [6] = biological target: T5, Muscarinic acetylcholine receptor M4 (Homo sapiens, UniProt P08173); test: Agonist activity at M4 receptor; format: functional
# T5 sequence (P08173 whole entry): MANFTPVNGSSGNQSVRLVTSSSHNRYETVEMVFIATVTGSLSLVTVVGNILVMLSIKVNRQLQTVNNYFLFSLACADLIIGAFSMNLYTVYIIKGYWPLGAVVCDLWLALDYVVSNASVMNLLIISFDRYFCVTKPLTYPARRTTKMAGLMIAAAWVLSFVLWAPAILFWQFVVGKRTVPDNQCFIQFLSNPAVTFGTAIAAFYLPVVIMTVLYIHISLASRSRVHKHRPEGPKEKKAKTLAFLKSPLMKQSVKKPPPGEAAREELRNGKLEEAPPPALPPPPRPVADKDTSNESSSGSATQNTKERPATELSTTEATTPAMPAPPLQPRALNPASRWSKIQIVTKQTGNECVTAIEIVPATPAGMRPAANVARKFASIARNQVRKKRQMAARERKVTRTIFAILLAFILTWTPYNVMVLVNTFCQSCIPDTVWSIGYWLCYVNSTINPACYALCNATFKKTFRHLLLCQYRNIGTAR
# [7] = biological target: T6, Muscarinic acetylcholine receptor M3 (Homo sapiens, UniProt P20309); test: Agonist activity at M3 receptor; format: functional
# Target sequence in this assay (P20309 whole entry): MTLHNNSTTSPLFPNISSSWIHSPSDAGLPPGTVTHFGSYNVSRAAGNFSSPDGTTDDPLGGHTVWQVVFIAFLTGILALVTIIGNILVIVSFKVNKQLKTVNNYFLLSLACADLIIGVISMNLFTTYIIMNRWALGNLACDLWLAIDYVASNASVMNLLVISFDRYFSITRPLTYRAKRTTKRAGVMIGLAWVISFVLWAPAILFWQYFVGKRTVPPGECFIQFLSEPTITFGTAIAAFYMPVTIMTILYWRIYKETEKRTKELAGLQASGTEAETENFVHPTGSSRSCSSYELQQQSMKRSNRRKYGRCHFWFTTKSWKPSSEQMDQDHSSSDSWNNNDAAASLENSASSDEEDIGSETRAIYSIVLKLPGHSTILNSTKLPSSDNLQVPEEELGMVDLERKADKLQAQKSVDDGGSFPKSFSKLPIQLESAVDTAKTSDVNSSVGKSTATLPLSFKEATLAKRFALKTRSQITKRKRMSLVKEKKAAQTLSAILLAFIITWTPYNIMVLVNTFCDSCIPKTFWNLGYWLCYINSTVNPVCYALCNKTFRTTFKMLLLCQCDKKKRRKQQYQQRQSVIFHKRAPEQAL
# [8] = biological target: T7, Muscarinic acetylcholine receptor M4 (Homo sapiens) (UniProt P08173); test: Orthosteric binding affinity to M4 receptor at 10 uM by radioligand binding assay
# T7 sequence (whole entry): T5 sequence (P08173 whole entry)
# Method in brief: (§1)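 Radioligand binding panel of 68 GPCRs, ion channels and transporters (Lead Profile screen, run externally), compound tested at 10 μM; read-out as percent activity at each target.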
# [9] = biological target: T8, Muscarinic acetylcholine receptor M2 (Homo sapiens) (UniProt P08172); test: Orthosteric binding affinity to M2 receptor at 10 uM by radioligand binding assay; method in brief: as §1
# T8 sequence (whole entry): T3 sequence (P08172 whole entry)
# [10] = Binding affinity to Sodium channel site 2 at 10 uM by radioligand binding assay; method in brief: as §1
# [11] = biological target: T9, Muscarinic acetylcholine receptor M5 (Homo sapiens) (UniProt P08912); test: Orthosteric binding affinity to M5 receptor at 10 uM by radioligand binding assay; method in brief: as §1
# T9 sequence (whole entry): T4 sequence (P08912 whole entry)
# [12] = biological target: Sodium-dependent dopamine transporter (Homo sapiens) (UniProt Q01959); test: Binding affinity to DAT at 10 uM by radioligand binding assay; method in brief: as §1
# [13] = biological target: T6, Muscarinic acetylcholine receptor M3; test: Orthosteric binding affinity to M3 receptor at 10 uM by radioligand binding assay; method in brief: as §1
# Target sequence in this assay (P20309 whole entry, looked up): as the sequence (P20309 whole entry) above
# [14] = Ratio of AUC in brain to plasma in rat at 10 mg/kg, ip after 1 hr; format: ADME, organism-based; parameters: dose 10 mg/kg, route intraperitoneal; conditions: brain and plasma
# [15] = biological target: T1, Muscarinic acetylcholine receptor M1 (Rattus norvegicus); test: Orthosteric binding affinity to rat M1 receptor at 10 uM by radioligand binding assay; method in brief: as §1
# Sodium-dependent dopamine transporter (Homo sapiens), sequence (Q01959 whole entry): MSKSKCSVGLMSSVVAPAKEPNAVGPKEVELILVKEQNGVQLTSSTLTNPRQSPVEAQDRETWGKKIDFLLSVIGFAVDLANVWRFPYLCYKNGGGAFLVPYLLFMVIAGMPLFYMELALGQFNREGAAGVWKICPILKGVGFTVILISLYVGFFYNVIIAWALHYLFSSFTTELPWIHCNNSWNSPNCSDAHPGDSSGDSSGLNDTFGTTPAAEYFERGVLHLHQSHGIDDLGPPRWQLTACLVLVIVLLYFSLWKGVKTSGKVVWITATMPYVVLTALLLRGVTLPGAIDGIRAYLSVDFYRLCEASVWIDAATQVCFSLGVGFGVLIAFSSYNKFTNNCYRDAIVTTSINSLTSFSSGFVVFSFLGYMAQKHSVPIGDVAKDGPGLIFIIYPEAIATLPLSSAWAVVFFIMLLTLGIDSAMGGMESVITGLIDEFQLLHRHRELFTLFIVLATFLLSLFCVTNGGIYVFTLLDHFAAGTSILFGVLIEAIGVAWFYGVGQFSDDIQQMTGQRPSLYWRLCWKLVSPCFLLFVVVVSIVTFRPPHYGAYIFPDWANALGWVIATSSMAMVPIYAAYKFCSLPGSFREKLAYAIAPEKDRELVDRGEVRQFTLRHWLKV
Activity [1],EC50 [2],SMILES,further results
,> 10 µM,Cc1cc(NC(=O)CS(=O)(=O)c2cn(Cc3ccccc3F)c3ccccc23)no1,
,> 10 µM,Cc1cc(NC(=O)CS(=O)(=O)c2cn(Cc3cccc(Br)c3F)c3ccccc23)no1,
102%,3.21 µM,Cc1cc(NC(=O)CS(=O)(=O)c2cn(Cc3cccc(-c4cnn(C)c4)c3)c3ccccc23)no1,
91%,,Cc1cc(NC(=O)CS(=O)(=O)c2cn(Cc3cccc(Br)c3)c3ccccc23)no1,
79%,,COc1cccc(Cn2cc(S(=O)(=O)CC(=O)Nc3cc(C)on3)c3ccccc32)c1,
,9.71 µM,Cc1cc(NC(=O)CS(=O)(=O)c2cn(Cc3ccccc3Cl)c3ccccc23)no1,EC50 [4]: > 30 µM; EC50 [5]: > 30 µM; EC50 [6]: > 30 µM; EC50 [7]: > 30 µM
,> 10 µM,Cc1cc(NC(=O)CS(=O)(=O)c2cn(Cc3ccc(Cl)cc3)c3ccccc23)no1,
,> 10 µM,Cc1cc(NC(=O)CS(=O)(=O)c2cn(Cc3cccc(C(F)(F)F)c3)c3ccccc23)no1,
,> 10 µM,Cc1cc(NC(=O)CS(=O)(=O)c2cn(Cc3cccc(-c4ccccc4)c3)c3ccccc23)no1,
,> 10 µM,Cc1cc(NC(=O)CS(=O)(=O)c2cn(Cc3ccc(F)c(Br)c3)c3ccccc23)no1,
56%,,Cc1cc(NC(=O)CS(=O)(=O)c2cn(Cc3cccc(Cl)c3F)c3ccccc23)no1,
84%,,Cc1cc(NC(=O)CS(=O)(=O)c2cn(Cc3cc(Br)ccc3F)c3ccccc23)no1,Activity [8]: inactive; Activity [9]: inactive; Activity [10]: 83%; Activity [11]: inactive; Activity [12]: 83%; Activity [13]: inactive; Kp at 1 h [14]: 0.32; Activity [15]: inactive; fold change (FC) [3]: 49
96%,,Cc1cc(NC(=O)CS(=O)(=O)c2cn(Cc3cccc(Cl)c3)c3ccccc23)no1,
,> 10 µM,COc1ccccc1Cn1cc(S(=O)(=O)CC(=O)Nc2cc(C)on2)c2ccccc21,
,> 10 µM,Cc1cc(NC(=O)CS(=O)(=O)c2cn(Cc3ccc(Cl)c(Cl)c3)c3ccccc23)no1,
,> 10 µM,Cc1cc(NC(=O)CS(=O)(=O)c2cn(Cc3ccc(F)c(Cl)c3)c3ccccc23)no1,
90%,,Cc1cc(NC(=O)CS(=O)(=O)c2cn(Cc3cccc(-c4cn[nH]c4)c3)c3ccccc23)no1,
,> 10 µM,Cc1cc(NC(=O)CS(=O)(=O)c2cn(Cc3cc(Br)cc(Br)c3)c3ccccc23)no1,
,> 10 µM,Cc1cc(NC(=O)CS(=O)(=O)c2cn(Cc3cccc(C#N)c3)c3ccccc23)no1,
,> 10 µM,COc1ccc(Cn2cc(S(=O)(=O)CC(=O)Nc3cc(C)on3)c3ccccc32)cc1,
,> 10 µM,Cc1cc(NC(=O)CS(=O)(=O)c2cn(Cc3ccc(F)cc3Br)c3ccccc23)no1,

# Continued, compound first:
SMILES,Activity [1],EC50 [2],further results
Cc1cc(NC(=O)CS(=O)(=O)c2cn(Cc3cc(-c4cn[nH]c4)ccc3F)c3ccccc23)no1,96%,3.07 µM,
Cc1cc(NC(=O)CS(=O)(=O)c2cn(Cc3cccc(-c4cn[nH]c4)c3F)c3ccccc23)no1,103%,4.4 µM,
Cc1cc(NC(=O)CS(=O)(=O)c2cn(Cc3cccc(-c4ccc(N5CCNCC5)nc4)c3)c3ccccc23)no1,,> 10 µM,
Cc1cc(NC(=O)CS(=O)(=O)c2cn(Cc3cccc(-c4cn[nH]c4)c3)c3cc(F)cc(F)c23)no1,102%,,fold change (FC) [3]: 98
Cc1cc(NC(=O)CS(=O)(=O)c2cn(Cc3ccc(F)c(-c4cn[nH]c4)c3)c3ccccc23)no1,,> 10 µM,
Cc1cc(NC(=O)CS(=O)(=O)c2cn(Cc3ccc(C(F)(F)F)cc3)c3ccccc23)no1,,> 10 µM,
Cc1cc(NC(=O)CS(=O)(=O)c2cn(Cc3cccc(-c4ccc(N5CCCC5)nc4)c3)c3ccccc23)no1,,> 10 µM,
Cc1cc(NC(=O)CS(=O)(=O)c2cn(Cc3cccc(-c4ccc(Cl)nc4)c3)c3ccccc23)no1,,> 10 µM,
Cc1cc(NC(=O)CS(=O)(=O)c2cn(Cc3ccc(OC(F)(F)F)cc3)c3ccccc23)no1,,> 10 µM,
Cc1cc(NC(=O)CS(=O)(=O)c2cn(Cc3ccc(F)cc3F)c3ccccc23)no1,,> 10 µM,
CCC(C)n1cc(-c2cccc(Cn3cc(S(=O)(=O)CC(=O)Nc4cc(C)on4)c4ccccc43)c2)cn1 (configuration not stated),,> 10 µM,
Cc1cc(NC(=O)CS(=O)(=O)c2cn(Cc3cccc(-c4ccc(N5CCOCC5)nc4)c3)c3ccccc23)no1,,> 10 µM,
Cn1cc(-c2ccc(CN3C(=O)C(=O)c4ccccc43)c(F)c2)cn1,,,Kp at 1 h [14]: 0.1
Cc1cc(NC(=O)CS(=O)(=O)c2cn(Cc3cccc(Br)c3)c3cc(F)cc(F)c23)no1,103%,,
